From publication PMC7114156 (Antiviral Research, 2009)
Marks after values point to notes of the source that are not given here.

System: W12 cells
Assay: mRNA measurement by RT-qPCR in W12 cells
Type: cell-based, human
Outline: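 RNA was taken 0, 24 and 48 h after adding test compound; W12 cells were grown in 75 cm² flasks and washed in chilled PBS. 546 Pathway Set genes were run in quadruplicate by RT-qPCR: 10 μl reactions, primers 900 nM, probes 100 nM final. Ct was normalised to GAPDH, with dCt = Ct(control) − Ct(treated) and a two-sided t-test. Fold change was F = 2^dCt where p ≤ 0.05.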

[1] = W12 cells, 100 nM, 24 h, not significantly different from 1
[2] = W12 cells, 100 nM, 48 h, not significantly different from 1

Which results are given for `O=C(N[C@@H]1CCCc2c1[nH]c1ccc(Cl)cc21)c1ccccn1` [GSK983, N-[(1R)-6-Chloro-2,3,4,9-tetrahydro-1H-carbazol-1-yl]-2-pyridinecarboxamide]?
Fold increase due to GSK983, LRP1 mRNA (W12 cells, 10 nM, 48 h): 3.5 fold; Fold increase due to GSK983, NR1H3 mRNA (W12 cells, 10 nM, 48 h): 1.8 fold; Fold increase due to GSK983, OAS1 mRNA (W12 cells, 10 nM, 48 h): 1.7 fold; Fold increase due to GSK983, OAS2 mRNA (W12 cells, 10 nM, 48 h): 1.8 fold; Fold increase due to GSK983, OASL mRNA (W12 cells, 10 nM, 48 h): 2.2 fold; Fold increase due to GSK983, SNAP25 mRNA (W12 cells, 10 nM, 48 h): 3.7 fold; Fold increase due to GSK983, TLR5 mRNA (W12 cells, 10 nM, 48 h): 1.7 fold; Fold increase due to GSK983, TNFSF10 mRNA (W12 cells, 10 nM, 48 h): 1.8 fold; Fold increase due to GSK983, CCL5 mRNA (W12 cells, 100 nM, 24 h): 3.1 fold; Fold increase due to GSK983, CEL mRNA (W12 cells, 100 nM, 24 h): 3.0 fold; Fold increase due to GSK983, COL10A1 mRNA (W12 cells, 100 nM, 24 h): 3.6 fold; Fold increase due to GSK983, CPT1B mRNA (W12 cells, 100 nM, 24 h): 3.2 fold; Fold increase due to GSK983, CSF2 mRNA (W12 cells, 100 nM, 24 h): 3.7 fold; Fold increase due to GSK983, DCN mRNA (W12 cells, 100 nM, 24 h): 2.3 fold; Fold increase due to GSK983, DMPK mRNA (W12 cells, 100 nM, 24 h): 2.9 fold; Fold increase due to GSK983, FMOD mRNA (W12 cells, 100 nM, 24 h): 1.7 fold; Fold increase due to GSK983, IFI6 mRNA (W12 cells, 100 nM, 24 h): 2.3 fold; Fold increase due to GSK983, IFI16 mRNA (W12 cells, 100 nM, 24 h): 1.3 fold; Fold increase due to GSK983, IFI44 mRNA (W12 cells, 100 nM, 24 h): 2.9 fold; Fold increase due to GSK983, IFIT1 mRNA (W12 cells, 100 nM, 24 h): 5.5 fold; Fold increase due to GSK983, IL6 mRNA (W12 cells, 100 nM, 24 h): 3.8 fold; Fold increase due to GSK983, IL8 mRNA (W12 cells, 100 nM, 24 h): 2.1 fold; Fold increase due to GSK983, IRF3 mRNA (W12 cells, 100 nM, 24 h): 1.5 fold; Fold increase due to GSK983, IRF9 mRNA (W12 cells, 100 nM, 24 h): 1.6 fold; Fold increase due to GSK983, ISG15 mRNA (W12 cells, 100 nM, 24 h): 4.3 fold; Fold increase due to GSK983, LRP1 mRNA (W12 cells, 100 nM, 24 h): 3.7 fold; Fold increase due to GSK983, NR1H3 mRNA (W12 cells, 100 nM, 24 h): 6.8 fold; Fold increase due to GSK983, OAS1 mRNA (W12 cells, 100 nM, 24 h): 2.2 fold; Fold increase due to GSK983, OAS2 mRNA (W12 cells, 100 nM, 24 h): 1.9 fold; Fold increase due to GSK983, OASL mRNA (W12 cells, 100 nM, 24 h): 6.7 fold; Fold increase due to GSK983, TLR5 mRNA (W12 cells, 100 nM, 24 h): 2.4 fold; Fold increase due to GSK983, TNFSF10 mRNA (W12 cells, 100 nM, 24 h): 4.3 fold; Fold increase due to GSK983, ERN2 mRNA [1]: 1.7 ^b fold; Fold increase due to GSK983, LIFR mRNA [1]: 1.3 ^b fold; Fold increase due to GSK983, SNAP25 mRNA [1]: 1.7 ^b fold; Fold increase due to GSK983, CCL5 mRNA (W12 cells, 100 nM, 48 h): 47.4 fold; Fold increase due to GSK983, CEL mRNA (W12 cells, 100 nM, 48 h): 10.6 fold; Fold increase due to GSK983, COL10A1 mRNA (W12 cells, 100 nM, 48 h): 2.4 fold; Fold increase due to GSK983, CPT1B mRNA (W12 cells, 100 nM, 48 h): 6.4 fold; Fold increase due to GSK983, CSF2 mRNA (W12 cells, 100 nM, 48 h): 4.9 fold; Fold increase due to GSK983, DCN mRNA (W12 cells, 100 nM, 48 h): 15.4 fold; Fold increase due to GSK983, DMPK mRNA (W12 cells, 100 nM, 48 h): 4.1 fold; Fold increase due to GSK983, ERN2 mRNA (W12 cells, 100 nM, 48 h): 2.8 fold; Fold increase due to GSK983, FMOD mRNA (W12 cells, 100 nM, 48 h): 2.5 fold; Fold increase due to GSK983, IFI6 mRNA (W12 cells, 100 nM, 48 h): 7.3 fold; Fold increase due to GSK983, IFIT1 mRNA (W12 cells, 100 nM, 48 h): 5.5 fold; Fold increase due to GSK983, IL6 mRNA (W12 cells, 100 nM, 48 h): 10.2 fold; Fold increase due to GSK983, IL8 mRNA (W12 cells, 100 nM, 48 h): 2.3 fold; Fold increase due to GSK983, ISG15 mRNA (W12 cells, 100 nM, 48 h): 9.3 fold; Fold increase due to GSK983, LIFR mRNA (W12 cells, 100 nM, 48 h): 2.2 fold; Fold increase due to GSK983, LRP1 mRNA (W12 cells, 100 nM, 48 h): 3.5 fold; Fold increase due to GSK983, NR1H3 mRNA (W12 cells, 100 nM, 48 h): 2.7 fold; Fold increase due to GSK983, OAS1 mRNA (W12 cells, 100 nM, 48 h): 5.0 fold; Fold increase due to GSK983, OAS2 mRNA (W12 cells, 100 nM, 48 h): 2.9 fold; Fold increase due to GSK983, OASL mRNA (W12 cells, 100 nM, 48 h): 10.9 fold; Fold increase due to GSK983, SNAP25 mRNA (W12 cells, 100 nM, 48 h): 4.7 fold; Fold increase due to GSK983, TLR5 mRNA (W12 cells, 100 nM, 48 h): 3.1 fold; Fold increase due to GSK983, TNFSF10 mRNA (W12 cells, 100 nM, 48 h): 8.4 fold; Fold increase due to GSK983, IFI16 mRNA [2]: 1.2 ^b fold; Fold increase due to GSK983, IRF3 mRNA [2]: 1.2 ^b fold; Number of genes of the Pathway Set with significant increases in expression (W12 cells, at both 10 and 100 nM, 546 genes): 22 genes; Expression of the three interferons (alpha, beta, and gamma), PKR and Mx1 (data not shown): not induced
